Measurements: ChEMBL document CHEMBL1155875, “Optimization of the central heterocycle of alpha-ketoheterocycle inhibitors of fatty acid amide hydrolase” (J Med Chem, 2008)

Legend:
[1] = biological target: T1, Fatty-acid amide hydrolase 1 (Rattus norvegicus, UniProt P97612); experiment: Inhibition of rat FAAH expressed in Escherichia coli
T1 sequence (P97612 whole entry): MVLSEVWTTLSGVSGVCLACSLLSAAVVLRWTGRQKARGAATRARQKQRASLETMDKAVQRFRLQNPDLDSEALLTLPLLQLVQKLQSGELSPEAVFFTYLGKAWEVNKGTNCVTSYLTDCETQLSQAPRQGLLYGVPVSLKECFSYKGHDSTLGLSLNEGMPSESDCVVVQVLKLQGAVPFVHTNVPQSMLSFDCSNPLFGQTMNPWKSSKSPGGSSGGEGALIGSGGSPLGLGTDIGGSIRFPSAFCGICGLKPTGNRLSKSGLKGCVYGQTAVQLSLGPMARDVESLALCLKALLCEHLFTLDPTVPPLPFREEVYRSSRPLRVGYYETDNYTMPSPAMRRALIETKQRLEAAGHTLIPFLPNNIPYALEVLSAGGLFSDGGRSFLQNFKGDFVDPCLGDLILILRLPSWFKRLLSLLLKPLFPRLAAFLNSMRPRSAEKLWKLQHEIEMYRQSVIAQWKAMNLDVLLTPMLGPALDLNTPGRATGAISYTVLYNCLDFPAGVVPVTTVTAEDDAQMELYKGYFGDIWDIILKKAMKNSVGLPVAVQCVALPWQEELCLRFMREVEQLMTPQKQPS

[2] = Selectivity ratio of IC50 for TGH over IC50 for rat FAAH expressed in Escherichia coli
[3] = biological target: T1, Fatty-acid amide hydrolase 1; experiment: Inhibition of rat FAAH expressed in Escherichia coli at pH 9.0
[4] = biological target: T2, Neutral cholesterol ester hydrolase 1 (Homo sapiens, UniProt Q6PIU2); experiment: Inhibition of KIAA1363 hydrolase
T2 sequence (Q6PIU2 whole entry): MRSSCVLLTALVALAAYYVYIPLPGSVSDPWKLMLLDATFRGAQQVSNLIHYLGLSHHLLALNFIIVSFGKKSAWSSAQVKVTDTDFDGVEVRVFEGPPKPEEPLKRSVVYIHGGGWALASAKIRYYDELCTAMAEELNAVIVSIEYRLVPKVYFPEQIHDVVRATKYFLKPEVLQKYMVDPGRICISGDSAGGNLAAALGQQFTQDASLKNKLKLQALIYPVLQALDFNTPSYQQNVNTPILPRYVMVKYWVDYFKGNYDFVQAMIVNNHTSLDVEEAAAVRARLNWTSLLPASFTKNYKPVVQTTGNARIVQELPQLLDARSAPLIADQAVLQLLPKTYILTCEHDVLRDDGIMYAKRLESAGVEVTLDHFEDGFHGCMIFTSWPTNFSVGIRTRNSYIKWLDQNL

Liver carboxylesterase 1 = biological target: T3, Liver carboxylesterase 1 (Homo sapiens, UniProt P23141); experiment: Inhibition of TGH
T3 sequence (P23141 whole entry): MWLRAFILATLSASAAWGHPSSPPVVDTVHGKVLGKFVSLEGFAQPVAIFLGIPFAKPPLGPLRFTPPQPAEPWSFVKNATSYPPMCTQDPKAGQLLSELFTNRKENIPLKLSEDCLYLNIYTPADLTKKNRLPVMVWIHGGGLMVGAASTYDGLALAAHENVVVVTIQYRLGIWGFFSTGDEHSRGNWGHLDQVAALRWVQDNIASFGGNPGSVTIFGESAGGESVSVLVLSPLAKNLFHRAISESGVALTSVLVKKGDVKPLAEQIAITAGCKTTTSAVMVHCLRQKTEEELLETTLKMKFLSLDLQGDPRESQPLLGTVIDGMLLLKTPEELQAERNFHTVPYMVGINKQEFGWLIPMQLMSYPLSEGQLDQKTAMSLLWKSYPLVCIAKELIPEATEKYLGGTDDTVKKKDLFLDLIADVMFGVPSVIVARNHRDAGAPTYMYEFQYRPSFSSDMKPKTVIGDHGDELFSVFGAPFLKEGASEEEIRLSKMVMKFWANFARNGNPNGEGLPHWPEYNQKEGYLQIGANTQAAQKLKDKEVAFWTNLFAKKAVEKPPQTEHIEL
Outline: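 Measured in a proteome-wide selectivity screen that globally profiles mammalian serine hydrolases, with TGH among the enzymes detected. Values are reported as IC50 from this screen rather than as Ki from substrate hydrolysis assays.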

- IC50 [1]: 13 µM
- Ratio IC50 [2]: 1
- Ki [3]: 0.39 µM
- IC50 [4]: > 100 µM
- IC50 (Liver carboxylesterase 1): 12 µM
Structure (SMILES): N#Cc1cccc(-c2ccc(C(=O)CCCCCCc3ccccc3)nn2)n1
